Source: ChEMBL document CHEMBL5724801, “EUbOPEN Chemogenomics Library - Multiplex” (2024)
Where “and” joins values, the source holds several entries; their conditions need not be identical. Identical values can stand only once.

What was measured:
U2OS = assay: Multiplex assay against U2OS; assay type: toxicity, cell-based; details: human
Outline: (§1)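 Per cents of healthy-nucleus cells form the tubulin, mitochondrial-mass and membrane-permeability phenotype values. Live cells were stained at seeding with Hoechst33342, BioTracker Green Microtubule Cytoskeleton Dye, MitoTracker Red and Annexin V Alexa Fluor 680. After compound addition they were imaged on a CQ1 microscope at 37°C and 5% CO2, and CellPathfinder machine-learning gating split them into Hoechst high-intensity objects or normal cells, normal cells into healthy, pyknosed or fragmented nuclei, and pyknosed cells into mitotic or apoptotic.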

HEK-293T = assay: Multiplex assay against HEK293T; assay type: toxicity, cell-based; details: human; outline: as §1
[1] = 12 h, 1 µM, compound concentration 1 uM
[2] = 12 h, 10 µM, compound concentration 10 uM
[3] = 24 h, 1 µM, compound concentration 1 uM
[4] = 24 h, 10 µM, compound concentration 10 uM
[5] = 48 h, 1 µM, compound concentration 1 uM
[6] = 48 h, 10 µM, compound concentration 10 uM

## CC(C)COc1ccc(CNC(=O)N(Cc2ccc(F)cc2)C2CCN(C)CC2)cc1 [PIMAVANSERIN]
U2OS; [1]
  Population Apoptotic (%): 84% and 100%
  Population Fragmented Nuclei (%): 23% and 11%
  Population Healthy Nuclei (%): 67% and 80%
  Population Hoechst High Intensity Objects (%): 2% and 0%
  Population Membrane Permeable-Phenotype (%): 6%
  Population Mitochondria Different-Phenotype (%): 3% and 4%
  Population Mitotic Cells (%): 16% and 0%
  Population Normal (%): 97% and 99%
  Population Pyknosed Nuclei (%): 9% and 7%
  Population Tubulin-Different-Phenotype (%): 5% and 6%
  Total Cell Count: 265 and 136
U2OS; [2]
  Population Apoptotic (%): 67% and 71%
  Population Fragmented Nuclei (%): 23% and 18%
  Population Healthy Nuclei (%): 48% and 54%
  Population Hoechst High Intensity Objects (%): 5% and 4%
  Population Membrane Permeable-Phenotype (%): 48% and 26%
  Population Mitochondria Different-Phenotype (%): 73% and 70%
  Population Mitotic Cells (%): 32% and 28%
  Population Normal (%): 94% and 95%
  Population Pyknosed Nuclei (%): 27% and 26%
  Population Tubulin-Different-Phenotype (%): 77% and 52%
  Total Cell Count: 202 and 124
U2OS; [3]
  Population Apoptotic (%): 92% and 78%
  Population Fragmented Nuclei (%): 22% and 11%
  Population Healthy Nuclei (%): 67% and 80%
  Population Hoechst High Intensity Objects (%): 2% and 1%
  Population Membrane Permeable-Phenotype (%): 10% and 11%
  Population Mitochondria Different-Phenotype (%): 4% and 8%
  Population Mitotic Cells (%): 7% and 21%
  Population Normal (%): 97% and 98%
  Population Pyknosed Nuclei (%): 9% and 8%
  Population Tubulin-Different-Phenotype (%): 6%
  Total Cell Count: 294 and 163
U2OS; [4]
  Population Apoptotic (%): 88% and 79%
  Population Fragmented Nuclei (%): 28% and 16%
  Population Healthy Nuclei (%): 40% and 50%
  Population Hoechst High Intensity Objects (%): 10% and 3%
  Population Membrane Permeable-Phenotype (%): 32% and 30%
  Population Mitochondria Different-Phenotype (%): 67% and 75%
  Population Mitotic Cells (%): 11% and 20%
  Population Normal (%): 89% and 96%
  Population Pyknosed Nuclei (%): 31% and 33%
  Population Tubulin-Different-Phenotype (%): 49%
  Total Cell Count: 214 and 135
U2OS; [5]
  Population Apoptotic (%): 87% and 92%
  Population Fragmented Nuclei (%): 19% and 12%
  Population Healthy Nuclei (%): 68% and 76%
  Population Hoechst High Intensity Objects (%): 2% and 1%
  Population Membrane Permeable-Phenotype (%): 6% and 5%
  Population Mitochondria Different-Phenotype (%): 5%
  Population Mitotic Cells (%): 12% and 7%
  Population Normal (%): 97% and 98%
  Population Pyknosed Nuclei (%): 12% and 11%
  Population Tubulin-Different-Phenotype (%): 4% and 2%
  Total Cell Count: 393 and 234
U2OS; [6]
  Population Apoptotic (%): 98% and 95%
  Population Fragmented Nuclei (%): 38%
  Population Healthy Nuclei (%): 19% and 15%
  Population Hoechst High Intensity Objects (%): 13% and 8%
  Population Membrane Permeable-Phenotype (%): 40% and 66%
  Population Mitochondria Different-Phenotype (%): 56% and 80%
  Population Mitotic Cells (%): 1% and 4%
  Population Normal (%): 86% and 91%
  Population Pyknosed Nuclei (%): 42% and 45%
  Population Tubulin-Different-Phenotype (%): 54% and 71%
  Total Cell Count: 222 and 146
HEK-293T; [1]
  Population Apoptotic (%): 39% and 54%
  Population Fragmented Nuclei (%): 5% and 7%
  Population Healthy Nuclei (%): 82% and 74%
  Population Hoechst High Intensity Objects (%): 6% and 11%
  Population Membrane Permeable-Phenotype (%): 0%
  Population Mitochondria Different-Phenotype (%): 50% and 68%
  Population Mitotic Cells (%): 60% and 46%
  Population Normal (%): 93% and 88%
  Population Pyknosed Nuclei (%): 11% and 18%
  Population Tubulin-Different-Phenotype (%): 49% and 35%
  Total Cell Count: 430 and 311
HEK-293T; [2]
  Population Apoptotic (%): 62% and 79%
  Population Fragmented Nuclei (%): 10% and 7%
  Population Healthy Nuclei (%): 60% and 64%
  Population Hoechst High Intensity Objects (%): 19% and 25%
  Population Membrane Permeable-Phenotype (%): 0%
  Population Mitochondria Different-Phenotype (%): 89% and 87%
  Population Mitotic Cells (%): 37% and 20%
  Population Normal (%): 80% and 74%
  Population Pyknosed Nuclei (%): 28% and 27%
  Population Tubulin-Different-Phenotype (%): 81% and 66%
  Total Cell Count: 285 and 237
HEK-293T; [3]
  Population Apoptotic (%): 33% and 48%
  Population Fragmented Nuclei (%): 9% and 4%
  Population Healthy Nuclei (%): 77% and 82%
  Population Hoechst High Intensity Objects (%): 6% and 8%
  Population Membrane Permeable-Phenotype (%): 2% and 0%
  Population Mitochondria Different-Phenotype (%): 42% and 55%
  Population Mitotic Cells (%): 66% and 51%
  Population Normal (%): 93% and 91%
  Population Pyknosed Nuclei (%): 13% and 12%
  Population Tubulin-Different-Phenotype (%): 40% and 30%
